In ChEMBL document CHEMBL1144643, “Optimization of imidazole amide derivatives as cannabinoid-1 receptor antagonists for the treatment of obesity” (Bioorg Med Chem Lett, 2007):
pKi: −log10 of the molar value. Active and inactive are the calls of the source. No cut-off for these calls is given here.

Columns and labels:
[1] = target: T1, Cannabinoid receptor 1 (Homo sapiens, UniProt P21554); experiment: biochemical; format: cell-based, HEK293
[2] = target: T1, Cannabinoid receptor 1; experiment: Antagonist activity at human CB1 receptor expressed in CHOK1 cells assessed as inhibition of forskolin-stimulated cAMP levels; format: functional, cell-based; settings: CHO-K1
Outline: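 Incubated 20 min at 37 °C with graded agonist plus 3 µM forskolin (final), with or without a fixed antagonist concentration. cAMP measured by scintillation proximity assay. Kb from the agonist EC50 concentration ratio: pKb = log(CR−1) − log B.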

[3] = target: Cannabinoid receptor 2 (Homo sapiens, UniProt P34972); experiment: Displacement of [3H][…] from human CB2 receptor expressed in HEK293 cells; format: cell-based
Outline: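 HEK 293 membranes expressing human CB-2 (3.3 µg protein) incubated with 0.3 nM [3H]CP 55940 and varying competitor concentrations. Binding buffer: 50 mM Tris pH 7.4, 2.5 mM EDTA, 5 mM MgCl2, 0.1% fatty-acid-free BSA; 90 min at 30 °C with shaking. Nonspecific binding defined with 10 µM WIN 55212-2. Filtered through GF/C plates, read by scintillation counting. Nonlinear regression; mean of two or more triplicate runs.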

[4] = test system: Rattus norvegicus; experiment: Reduction of food intake in fasted-refed Wistar rat at 10 mg/kg, po after 0.5 to 4 hrs; format: functional; parameters: scale not given: the % may be the effect or the level left
Outline: (§1)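 Male Wistar rats, individually housed on mesh floors, 12-h/12-h light/dark cycle, fasted overnight (18 h). Single oral dose of vehicle or compound at 10 mg/kg (2 mL/kg), vehicle 30% cyclodextrin or PEG/MSA, 1 h before re-feeding. Cumulative food intake recorded at 30, 60, 90, 180 and 240 min, corrected for spillage. 10 rats per group; percent reduction versus vehicle.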

[5] = test system: Rattus norvegicus; experiment: Reduction of body weight in Zucker fa/fa rat at 10 mg/kg, po after 8 days; format: functional; parameters: scale not given: the % may be the effect or the level left
Outline: (§2)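 Two-day baseline body weight and 24 h food and water intake, then weight-matched into groups. Daily oral dose of 1, 5 or 10 mg/kg suspension (2 mL/kg) before the nocturnal feeding phase. Body weight recorded daily; change versus vehicle-treated rats.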

[6] = Cmax in Wistar rat plasma at 10 mg/kg, po; format: ADME, organism-based; parameters: dose 10 mg/kg, route oral
Outline: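 Wistar rats dosed orally at 10 mg/kg, typically as a 30% cyclodextrin suspension or as a suspension in PEG400/25 mM methanesulfonic acid (80:20). Plasma levels sampled typically at 0.5, 1 and 2 h after dosing; Cmax taken from these time points.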

[7] = Drug level in Wistar rat brain at 10 mg/kg, po after 2 hrs; format: ADME, organism-based; parameters: dose 10 mg/kg, route oral; settings: read-out: Drug uptake
Outline: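 Brain levels measured 2 h after a 10 mg/kg oral dose to Wistar rats, within pharmacokinetic screening; oral vehicle was PEG/MSA suspension.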

[8] = test system: Rattus norvegicus; experiment: Reduction of body weight in Zucker fa/fa rat at 1 mg/kg, po after 13 days; format: functional, Zuker fa/fa; parameters: scale not given: the % may be the effect or the level left
Outline: as §2

[9] = test system: Rattus norvegicus; experiment: Reduction of body weight in Zucker fa/fa rat at 5 mg/kg, po after 13 days; format: functional; parameters: scale not given: the % may be the effect or the level left
Outline: as §2

[10] = test system: Rattus norvegicus; experiment: Reduction of food intake in fasted-refed Wistar rat at 10 mg/kg, po after 0.5 hrs; format: functional; parameters: scale not given: the % may be the effect or the level left
Outline: as §1

[11] = test system: Rattus norvegicus; experiment: Reduction of food intake in fasted-refed Wistar rat at 10 mg/kg, po after 1 hr; format: functional; parameters: scale not given: the % may be the effect or the level left
Outline: as §1

[12] = test system: Rattus norvegicus; experiment: Reduction of food intake in fasted-refed Wistar rat at 10 mg/kg, po after 1.5 hrs; format: functional; parameters: scale not given: the % may be the effect or the level left
Outline: as §1

[13] = test system: Rattus norvegicus; experiment: Reduction of food intake in fasted-refed Wistar rat at 10 mg/kg, po after 3 hrs; format: functional; parameters: scale not given: the % may be the effect or the level left
Outline: as §1

[14] = test system: Rattus norvegicus; experiment: Reduction of food intake in fasted-refed Wistar rat at 10 mg/kg, po after 4 hrs; format: functional; parameters: scale not given: the % may be the effect or the level left
Outline: as §1

[15] = test system: Rattus norvegicus; experiment: Reduction of body weight in Zucker fa/fa rat at 10 mg/kg, po after 13 days; format: functional; parameters: scale not given: the % may be the effect or the level left
Outline: as §2

[16] = test system: Rattus norvegicus; experiment: Effect on cumulative food intake in fasted-refed Wistar rat assessed as appetite suppression at 10 mg/kg, po; format: functional, organism-based; parameters: dose 10 mg/kg
Outline: as §1

T1 sequence (P21554 whole entry): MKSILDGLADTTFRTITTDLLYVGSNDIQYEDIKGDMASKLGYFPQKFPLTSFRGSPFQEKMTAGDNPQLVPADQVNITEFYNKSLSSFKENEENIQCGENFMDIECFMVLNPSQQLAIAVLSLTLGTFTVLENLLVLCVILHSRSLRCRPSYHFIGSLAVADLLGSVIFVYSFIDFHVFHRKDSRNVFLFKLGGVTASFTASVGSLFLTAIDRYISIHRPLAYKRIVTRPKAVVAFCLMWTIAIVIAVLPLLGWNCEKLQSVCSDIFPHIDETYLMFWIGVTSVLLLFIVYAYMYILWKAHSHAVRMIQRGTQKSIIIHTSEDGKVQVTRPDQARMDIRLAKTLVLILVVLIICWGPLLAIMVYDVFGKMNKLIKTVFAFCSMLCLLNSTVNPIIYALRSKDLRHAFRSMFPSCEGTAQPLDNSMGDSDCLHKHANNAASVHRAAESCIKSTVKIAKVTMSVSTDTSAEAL
Cannabinoid receptor 2, sequence (P34972 whole entry): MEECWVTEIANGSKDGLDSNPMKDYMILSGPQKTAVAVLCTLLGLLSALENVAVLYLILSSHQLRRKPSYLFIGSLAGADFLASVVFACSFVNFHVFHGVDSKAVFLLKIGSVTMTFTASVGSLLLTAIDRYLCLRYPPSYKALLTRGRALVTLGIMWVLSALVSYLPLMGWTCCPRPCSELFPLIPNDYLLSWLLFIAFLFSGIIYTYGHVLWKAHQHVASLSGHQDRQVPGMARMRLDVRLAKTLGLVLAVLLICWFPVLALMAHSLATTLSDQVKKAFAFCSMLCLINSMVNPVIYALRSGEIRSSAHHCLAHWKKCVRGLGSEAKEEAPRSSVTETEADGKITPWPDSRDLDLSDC

Structure (SMILES): O=C(N[C@H]1c2ccccc2C[C@@H]1O)c1cn(-c2ccc(Cl)cc2)c(-c2ccccc2Cl)n1 (racemic)
- pKi [1]: 7.66

Structure (SMILES): O=C(N[C@@H]1CCC[C@H]1O)c1cn(-c2ccc(Cl)cc2)c(-c2ccccc2Cl)n1
- pKi [1]: 7.12

Structure (SMILES): O=C(N[C@@H]1CCCC[C@H]1O)c1cn(-c2ccc(Cl)cc2)c(-c2ccccc2Cl)n1
- pKi [1]: 7.01
- Kb [2]: 22 nM

Structure (SMILES): O=C(NC1CCCCC1O)c1cn(-c2ccc(Cl)cc2)c(-c2ccc(Cl)cc2Cl)n1 (racemic)
- pKi [1]: 7.66
- pKi [3]: 5.96
- Kb [2]: 4.4 nM
- Activity [4]: 21%

Structure (SMILES): Cc1ccc(-n2cc(C(=O)NC3CCCCC3)nc2-c2ccccc2Cl)cc1
- pKi [1]: 8.34

Structure (SMILES): CCc1ccccc1-c1nc(C(=O)NC2CCCCC2)cn1-c1ccc(Cl)cc1
- pKi [1]: 7.41

Structure (SMILES): Cc1ccc(-n2cc(C(=O)NC3CCCCC3)nc2-c2ccc(Cl)cc2Cl)cc1
- pKi [1]: 8.72

Structure (SMILES): O=C(NC1CCCCC1)c1cn(-c2ccc(Cl)cc2)c(-c2ccccc2Cl)n1
- pKi [1]: 8.66
- pKi [3]: 5.64
- Kb [2]: 11 nM

Structure (SMILES): CCc1c(C(=O)N[C@H]2CCCC[C@@H]2O)nc(-c2ccccc2Cl)n1-c1ccc(Cl)cc1
- pKi [3]: 5.64

Structure (SMILES): O=C(NC1CCCCC1)c1cn(-c2cccnc2)c(-c2ccccc2Cl)n1
- pKi [1]: 5.96

Structure (SMILES): Cc1c(C(=O)NN2CCCCC2)nn(-c2ccc(Cl)cc2Cl)c1-c1ccc(Cl)cc1 [RIMONABANT]
- Activity [5]: 6.5%

Structure (SMILES): O=C(NC1CCCCC1)c1cn(-c2ccc(F)cc2)c(-c2ccccc2Cl)n1
- pKi [1]: 7.70

Structure (SMILES): Cc1ccccc1-c1nc(C(=O)NC2CCCCC2)cn1-c1ccc(Cl)cc1
- pKi [1]: 7.68
- pKi [3]: < 6.00
- Kb [2]: 7.3 nM

Structure (SMILES): CN[C@H]1CCCC[C@@H]1NC(=O)c1cn(-c2ccc(Cl)cc2)c(-c2ccc(Cl)cc2Cl)n1
- pKi [1]: 6.21

Structure (SMILES): N[C@H]1CCCC[C@@H]1NC(=O)c1cn(-c2ccc(Cl)cc2)c(-c2ccc(Cl)cc2Cl)n1
- pKi [1]: 6.57

Structure (SMILES): CCCc1c(C(=O)N[C@H]2CCCC[C@@H]2O)nc(-c2ccccc2Cl)n1-c1ccc(Cl)cc1
- pKi [1]: 8.24
- pKi [3]: 5.57
- Kb [2]: 1.4 nM

Structure (SMILES): N[C@@H]1CCCC[C@H]1NC(=O)c1cn(-c2ccc(Cl)cc2)c(-c2ccc(Cl)cc2Cl)n1
- pKi [1]: 6.03

Structure (SMILES): O=C(N[C@H]1CCCC[C@@H]1O)c1cn(-c2ccc(Cl)cc2)c(-c2ccccc2Cl)n1
- pKi [1]: 7.54
- pKi [3]: 5.28
- Kb [2]: 7.1 nM
- Cmax [6]: 1640 nM
- Activity [4]: 34%
- concentration at 2 h [7]: 110 nM

Structure (SMILES): Cc1c(C(=O)N[C@H]2CCCC[C@@H]2O)nc(-c2ccccc2Cl)n1-c1ccc(Cl)cc1
- pKi [1]: 8.16

Structure (SMILES): COc1ccc(-n2cc(C(=O)NC3CCCCC3)nc2-c2ccc(Cl)cc2Cl)cc1
- pKi [1]: 8.31

Structure (SMILES): O=C(N[C@H]1CCCC[C@@H]1O)c1nc(-c2ccccc2Cl)n(-c2ccc(Cl)cc2)c1Br
- pKi [1]: 7.72

Structure (SMILES): O=C(N[C@H]1Cc2ccccc2[C@@H]1O)c1cn(-c2ccc(Cl)cc2)c(-c2ccccc2Cl)n1 (racemic)
- pKi [1]: 7.39

Structure (SMILES): CN(C(=O)c1cn(-c2ccc(Cl)cc2)c(-c2ccccc2Cl)n1)C1CCCCC1
- pKi [1]: 7.47

Structure (SMILES): O=C(N[C@@H]1c2ccccc2C[C@@H]1O)c1cn(-c2ccc(Cl)cc2)c(-c2ccccc2Cl)n1
- pKi [1]: 7.74
- pKi [3]: 5.29
- Kb [2]: 9.2 nM

Structure (SMILES): O=C(NC1CCCCC1)c1cn(-c2ccc(Cl)cc2)c(-c2cc(Cl)ccc2Cl)n1
- pKi [1]: 7.60

Structure (SMILES): CC(C)c1c(C(=O)N[C@H]2CCCC[C@@H]2O)nc(-c2ccccc2Cl)n1-c1ccc(Cl)cc1
- pKi [1]: 7.74

Structure (SMILES): CCc1c(C(=O)N[C@H]2CCCC[C@@H]2O)nc(-c2ccccc2Cl)n1-c1ccc(Br)cc1
- Activity [8]: -1.9%
- Activity [9]: -6.1%
- pKi [1]: 8.43
- pKi [3]: 5.57
- Kb [2]: 13 nM
- Cmax [6]: 2100 nM
- Activity [10]: 63%
- Activity [11]: 64%
- Activity [12]: 62%
- Activity [13]: 52%
- Activity [14]: 35%
- Activity [15]: -10.6%
- Activity [5]: 5.6%

Structure (SMILES): O=C(N[C@H]1CCC[C@@H]1O)c1cn(-c2ccc(Cl)cc2)c(-c2ccccc2Cl)n1
- pKi [1]: 7.54
- pKi [3]: 5.20
- Kb [2]: 9.7 nM
- Cmax [6]: 2110 nM
- Activity [4]: 26%
- concentration at 2 h [7]: 330 nM

Structure (SMILES): CN[C@@H]1CCCC[C@H]1NC(=O)c1cn(-c2ccc(Cl)cc2)c(-c2ccc(Cl)cc2Cl)n1
- pKi [1]: 6.04

Structure (SMILES): CC1CCC(n2cc(C(=O)NC3CCCCC3)nc2-c2ccccc2Cl)CC1 (stereo not given)
- pKi [1]: 7.77

Structure (SMILES): O=C(NC1CCCCC1)c1cn(-c2ccc(Cl)cc2)c(-c2ccc(Cl)cc2Cl)n1
- pKi [1]: 8.41
- pKi [3]: 6.62
- Kb [2]: 18 nM
- Cmax [6]: 50 nM
- Activity [16]: inactive

Structure (SMILES): COc1ccccc1-c1nc(C(=O)NC2CCCCC2)cn1-c1ccc(Cl)cc1
- pKi [1]: 7.02

Structure (SMILES): COc1ccc(-n2cc(C(=O)NC3CCCCC3)nc2-c2ccccc2Cl)cc1
- pKi [1]: 8.05

Structure (SMILES): O=C(N[C@H]1Cc2ccccc2[C@H]1O)c1cn(-c2ccc(Cl)cc2)c(-c2ccccc2Cl)n1 (racemic)
- pKi [1]: 7.77

Structure (SMILES): O=C(NC1CCCCC1)c1cn(-c2ccc(Cl)cc2)c(-c2ccc(F)cc2F)n1
- pKi [1]: 7.44

Structure (SMILES): CCCCc1c(C(=O)N[C@H]2CCCC[C@@H]2O)nc(-c2ccccc2Cl)n1-c1ccc(Cl)cc1
- pKi [1]: 8.00

Structure (SMILES): O=C(NC1CCCCC1)c1cn(-c2ccc(F)cc2)c(-c2ccc(Cl)cc2Cl)n1
- pKi [1]: 8.09

Structure (SMILES): O=C(NC1CCCCC1)c1cn(-c2ccc(Cl)cc2)c(-c2ccccc2)n1
- pKi [1]: 6.89

Structure (SMILES): Cc1ccc(-c2nc(C(=O)NC3CCCCC3)cn2-c2ccc(Cl)cc2)c(C)c1
- pKi [1]: 8.14

Structure (SMILES): O=C(N[C@H]1c2ccccc2C[C@H]1O)c1cn(-c2ccc(Cl)cc2)c(-c2ccccc2Cl)n1
- pKi [1]: 8.20
- pKi [3]: 5.92
- Kb [2]: 2.2 nM
